Measurements from ChEMBL document CHEMBL1154198, “Chemical genetics of Plasmodium falciparum” (Nature, 2010).

Legend:
Trypanosoma brucei = assay: ST_JUDE: Cytotoxicity using luciferase to measure ATP as an indicator of the viability of Trypanosoma brucei; assay type: functional, organism-based
[1] = ST_JUDE: Cytotoxicity using luciferase to measure ATP as an indicator of the viability of human epithelial hepatocellular carcinoma cells (HepG2); assay type: toxicity, cell-based
[2] = ST_JUDE: Cytotoxicity using luciferase to measure ATP as an indicator of the viability of human epithelial embryonic kidney cells (HEK293); assay type: toxicity, cell-based
Plasmodium falciparum [3] = assay: ST_JUDE: Cytotoxicity against Plasmodium falciparum V1/S; assay type: functional, organism-based
Plasmodium falciparum [4] = assay: ST_JUDE: Cytotoxicity against Plasmodium falciparum 3D7; assay type: functional, organism-based
Summary of the method: (§1)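 Asexual P. falciparum grown in human erythrocytes, exposed to compounds for 72 h, and growth read as the DNA quantity in treated versus control cultures. Dose-response run at 12 concentrations from 10 μM to 5 nM.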

Plasmodium falciparum [5] = assay: ST_JUDE: Cytotoxicity against Plasmodium falciparum SB-A6; assay type: functional, organism-based
Plasmodium falciparum [6] = assay: ST_JUDE: Plasmodium falciparum K1 EC50 (uM) as measured by SYBR green dye; assay type: functional, organism-based
Plasmodium falciparum [7] = assay: ST_JUDE: Plasmodium falciparum 3D7 EC50 (uM) as measured by SYBR green dye; assay type: functional, organism-based
Plasmodium falciparum [8] = assay: ST_JUDE: Cytotoxicity against Plasmodium falciparum W2; assay type: functional, organism-based
Leishmania major = assay: ST_JUDE: Cytotoxicity using Alamar Blue to measure viability of Leishmania major; assay type: functional, organism-based
Summary of the method: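 L. major promastigotes; drug susceptibility read with Alamar Blue.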

[9] = ST_JUDE: Cytotoxicity using luciferase to measure ATP as an indicator of the viability of human foreskin fibroblast cells (BJ); assay type: toxicity, cell-based
[10] = ST_JUDE: Cytotoxicity using luciferase to measure ATP as an indicator of the viability of human Burkitt''s lymphoma lymphoblast cells (Raji); assay type: toxicity, cell-based
Toxoplasma gondii = assay: ST_JUDE: Growth inhibition of to Toxoplasma gondii, in human U-2OS cells, as measured by luciferase.; assay type: functional, organism-based; conditions: RH, U2OS
Summary of the method: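 T. gondii parasites engineered to express luciferase; drug sensitivity read by luminescence.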

Plasmodium falciparum [11] = assay: ST_JUDE: Cytotoxicity against Plasmodium falciparum K1; assay type: functional, organism-based; summary of the method: as §1
Plasmodium falciparum [12] = assay: ST_JUDE: Cytotoxicity against Plasmodium falciparum D10 transfected with yeast DHOD; assay type: functional, organism-based
Plasmodium falciparum [13] = assay: ST_JUDE: Cytotoxicity against Plasmodium falciparum Dd2; assay type: functional, organism-based

Compound | EC50 (Plasmodium falciparum [6]) [µM] | EC50 (Plasmodium falciparum [7]) [µM] | EC50 (Trypanosoma brucei) [µM] | EC50 [1] [µM] | EC50 [2] [µM] | EC50 (Plasmodium falciparum [3]) [µM] | EC50 (Plasmodium falciparum [4]) [µM] | EC50 (Plasmodium falciparum [5]) [µM] | EC50 (Plasmodium falciparum [8]) [µM] | EC50 (Leishmania major) [µM] | EC50 [9] [µM] | EC50 [10] [µM] | EC50 (Toxoplasma gondii) [µM] | EC50 (Plasmodium falciparum [11]) [µM] | EC50 (Plasmodium falciparum [12]) [µM] | EC50 (Plasmodium falciparum [13]) [µM]
Cc1c2[nH]c3ccccc3c2c2c([n+]1C)CC(C)(C)CC2 | 1.4 | 0.896 | 13.6 | > 55.5 | > 55.5 | 3.33 | 3.19 | 1.04 | 0.154 | 0.48 | > 55.5 | > 55.5 | > 30.4 | 3.52 | 1.35 | 0.921
O=S(=O)(c1ccc(Cl)cc1)N1CCN(C(=S)NCc2ccco2)CC1 | 1.27 | 1.51 | 24.9 | > 30.1 | > 30.1 | 2.4 | 0.864 | 4.46 | 0.82 | > 12.9 | > 30.1 | > 30.1 | > 16.5 | 1.15 | 3.49 | 0.849
c1ccc(CCNc2ccnc3cc4ccccc4cc23)cc1 | 0.191 | 0.121 | 2.88 | 1.32 | 7.19 | 0.833 | 0.267 | 0.171 | 0.674 | > 13.3 | 6.62 | 9.53 | > 17 | 0.671 | 1 | 0.15
COc1ccccc1C1CC2=NC(C)=C(C(=O)OC(C)C)C(c3ccc(Cl)cc3)C2=C(O)C1 (stereo unspecified) | 0.688 | 1.28 | 0.68 | > 29.9 | > 29.9 | 0.846 | 1.01 | 0.753 | > 7.68 | > 12.8 | > 29.9 | > 29.9 | > 16.4 | 0.641 | 0.779 | 1.1
COc1ccccc1Cn1ccnc1SCC(=O)Nc1cc(C(F)(F)F)ccc1Cl | 0.17 | 0.119 | 12.1 | > 39.1 | > 39.1 | 0.288 | 0.19 | > 10 | 2.67 | > 16.7 | > 39.1 | > 39.1 | > 21.4 | 0.252 | > 10 | 0.246
CCCCCCCCCC[n+]1ccccc1 | 1.53 | 1.31 | > 46.9 | > 48.9 | > 48.9 | 9.36 | 2.29 | 2.88 | 0.899 | > 20.9 | > 48.9 | 9.31 | > 26.8 | 3.6 | 3.93 | 1.15

Further molecules by falling EC50 (Plasmodium falciparum [6]), results first:

EC50 (Plasmodium falciparum [6]) [µM] | EC50 (Plasmodium falciparum [7]) [µM] | Compound | EC50 (Trypanosoma brucei) [µM] | EC50 [1] [µM] | EC50 [2] [µM] | EC50 (Plasmodium falciparum [3]) [µM] | EC50 (Plasmodium falciparum [4]) [µM] | EC50 (Plasmodium falciparum [5]) [µM] | EC50 (Plasmodium falciparum [8]) [µM] | EC50 (Leishmania major) [µM] | EC50 [9] [µM] | EC50 [10] [µM] | EC50 (Toxoplasma gondii) [µM] | EC50 (Plasmodium falciparum [11]) [µM] | EC50 (Plasmodium falciparum [12]) [µM] | EC50 (Plasmodium falciparum [13]) [µM]
2.52 | 3.1 | CCCCCCCn1ccc(=N)cc1 | > 49.3 | > 51.4 | > 51.4 | 10.3 | 2.19 | 4.17 | > 13.2 | > 22 | > 51.4 | 10.8 | > 28.2 | 2.31 | 3.84 | 2.73
1.54 | 1.15 | CCOc1ccc(Nc2nc(NCc3ccccc3)c3ccccc3n2)cc1 | 5.62 | 4.77 | 8.67 | 1.07 | 1.14 | 0.305 | > 10.2 | 0.0088 | 8.41 | 8.22 | > 21.7 | 1.44 | 1.07 | 0.651
1.38 | > 15 | C#CC[n+]1ccn2c(C)ccc2c1CC | > 47.7 | > 49.8 | > 49.8 | > 12.8 | 1.68 | 2.53 | 3.44 | > 21.3 | > 49.8 | 40.7 | > 27.3 | 1.42 | > 12.8 | 1.54
0.893 | 1.59 | CSc1ccc2ccccc2[n+]1C | > 35.6 | > 37.1 | > 37.1 | 1.83 | 0.59 | 1.2 | 3.21 | > 15.9 | > 37.1 | > 37.1 | > 20.3 | 0.588 | 1.11 | 1.53
0.872 | 0.599 | COc1ccc(C2CC(=O)C3=C(C2)NC(=O)CC3c2ccc(C(F)(F)F)cc2)cc1OC (stereo unspecified) | > 45.5 | > 47.5 | > 47.5 | 1.19 | 2.15 | 1.09 | 0.417 | > 20.3 | > 47.5 | > 47.5 | > 26 | 1.59 | 1.11 | 0.894
0.747 | 0.463 | Cc1ccc(NC(=O)C2c3ccccc3C(=O)N(CC(C)C)C2c2cccs2)c(Cl)c1 (stereo unspecified) | 8.03 | > 44.1 | > 44.1 | 1.18 | > 11.3 | 0.741 | 0.849 | > 18.9 | > 44.1 | > 44.1 | > 24.1 | > 11.3 | 0.628 | 0.981
0.579 | 1.08 | CC(C)(C)c1ccc(S(=O)(=O)NC2=C/C(=N\c3ccc(O)cc3)C(=O)c3ccccc32)cc1 | 0.669 | 2.18 | 7.99 | 0.687 | 0.6 | 0.304 | 0.385 | > 14 | 4.62 | 4.07 | > 18 | 0.326 | 0.244 | 1.03
0.267 | 0.916 | CC(O)(c1ccc(Cl)cc1)C(CN1CCCCC1)c1ccccc1 (stereo unspecified) | 24 | > 50.6 | > 50.6 | 1.31 | 2.2 | 4.24 | 7.8 | > 21.6 | > 50.6 | > 50.6 | > 27.7 | 0.652 | 5.33 | 1.26
0.238 | 0.186 | N=c1n(CCN2CCCCC2)c2ccccc2n1CC(O)c1ccc(Cl)c(Cl)c1 (stereo unspecified) | 4.12 | 6.97 | 16 | 1.43 | 0.503 | 1.27 | 0.64 | > 21.9 | 10.4 | 21 | 11.5 | 0.617 | 1.29 | 0.346
0.0167 | 0.0247 | CCCO/C(O)=C1\C(C)=NC2=C(C(=O)CC(c3ccc(OC)c(OC)c3)C2)C1c1ccccc1Cl (stereo unspecified) | 9.3 | > 39.1 | > 39.1 | 0.066 | 0.0752 | 0.0262 | 0.017 | > 16.7 | > 39.1 | > 39.1 | > 21.4 | 0.0371 | 0.0369 | 0.05
